Calb biofilm kill = mixture kills Candida albicans biofilm cells | C. albicans biofilm persisters + clotrimazole, fluorescence viability; primary screen in compound mixtures of four per well | inhibition, % at 7.6 µM | actives 0.02% (n = 120,000);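 active = inhibition above 30.3% in the primary screen of four-compound pools, then above 30% when the compound was retested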;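 note: compounds exposed to preformed 24 h biofilms for 48 h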
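Assay system: C. albicans biofilms / Medium: RPMI/MOPS medium, pH 7.0 / Schedule: biofilm formation 24 h, compound exposure 48 h, 37 °C / Measured by: Alamar Blue fluorescence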
S1P4 antag = blocks the human S1P4 receptor; O95977; S1P4-expressing cells, antagonist mode, reporter read-out; inhibition, % at 4.98 µM; actives 0.26% (n = 220,000); in the data active = inhibition above about 29%
S1P3 antag = blocks the human S1P3 receptor | Q99500 | CHO S1P3 NFAT-BLA reporter, FRET fluorescence, antagonist mode | inhibition, % at 4.98 µM | actives 0.27% (n = 170,000);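 active = inhibition above the plate cutoff, the mean inhibition of test wells on that plate plus 3 SD, cut at about 28% in these data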;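 note: cells challenged with S1P at its EC80 of 0.8 µM; blue over green emission ratio from cleaved BLA substrate after 4 h stimulation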
Target sequence (Q99500 whole entry, looked up): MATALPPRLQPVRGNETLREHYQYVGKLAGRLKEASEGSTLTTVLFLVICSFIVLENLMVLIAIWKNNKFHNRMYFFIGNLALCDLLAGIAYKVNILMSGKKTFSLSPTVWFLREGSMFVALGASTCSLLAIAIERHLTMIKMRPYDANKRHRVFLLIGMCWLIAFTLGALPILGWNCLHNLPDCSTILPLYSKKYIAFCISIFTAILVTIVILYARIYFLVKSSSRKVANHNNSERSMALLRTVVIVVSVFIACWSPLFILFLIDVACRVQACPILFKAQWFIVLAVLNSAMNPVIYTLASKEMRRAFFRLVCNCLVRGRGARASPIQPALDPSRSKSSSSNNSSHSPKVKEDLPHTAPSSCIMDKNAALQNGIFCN
Mdm2 ligase inh = blocks human Mdm2 ubiquitin ligase activity. cell-based MDM2 ubiquitination luciferase reporter, 2 h; 0 = plate control, 100 = twice control, blank-subtracted. signal enhancement, % at 5 µM. actives 0.11% (n = 210,000). AID 1230;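 active = signal enhancement of 30% or more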;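 note: luminescence tracks abundance of the self-degrading MDM2-luciferase fusion protein; higher signal means inhibition of MDM2 E3 ligase activity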
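Material: stable MDM2–luciferase fusion reporter cells / Quantity: 2000 cells/well / Dosing: single 5 µM compound dose, 0.2% final DMSO / Buffer or medium: DMEM / Schedule: 4 h cell settling then 2 h compound exposure, 37 °C / Detection: luminescence with SteadyLite reagent, 15 min at room temperature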
S1P4 ag = activates the human S1P4 receptor; S1P4-expressing cell line, agonist reporter assay; activation, % at 4.98 µM; AID 1509; actives 0.35% (n = 220,000); O95977; in the data active = activation above about 11%
S1P4 antag conf = confirmation of human S1P4 receptor antagonists. shares compounds with S1P4 antag. S1P4-expressing cell line, antagonist mode, reporter read-out. inhibition, % at 4.98 µM. actives 71% (n = 520). AID 1524; in the data active = inhibition above about 30%
S1P1 antag = human S1P1 antagonism as S1P4 antagonist counter-screen. shares compounds with S1P4 antag. inhibition, % at 4.98 µM. cell-based S1P1 antagonist counterscreen, inhibition. actives 37% (n = 520); in the data active = inhibition above about 40%;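 note: receptor stimulated with S1P near its EC80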
Each line names hits and unclear results; the compound was inactive in the other large screens (follow-up assays come after a bar, where shown). Rows were chosen to be rich in hits. Some 0.9% of all compounds tested hit in one or more screens of this group.

Nc1nc(CCl)nc(Nc2cccc3ccccc23)n1	S1P4 antag 33 | S1P4 antag conf 55 | S1P1 antag inactive
COC(CNC(=O)c1ccc2c3c(onc13)-c1ccccc1C2=O)OC	S1P4 antag 37 | S1P4 antag conf 114 | S1P1 antag inactive
Cc1ccc(-c2nnc(SCCC(=O)N3CCOCC3)o2)cc1	none
O=C(/C=C/c1cccc(Cl)c1)c1nc2ccccc2[nH]1	S1P4 antag 56 (no result: Calb biofilm kill, S1P3 antag) | S1P4 antag conf 104 | S1P1 antag inactive
Cc1ccc(-n2c(Cc3cccn3C)nnc2SCC(=O)Nc2nnc(C)s2)cc1	none (no result: Calb biofilm kill)
CCC(=O)Nc1cc(SCCO)cc([N+](=O)[O-])c1	none (no result: Calb biofilm kill, S1P3 antag)
CCC(=O)c1c[nH]c(C(=O)NCCCn2ccnc2)c1	none (no result: Calb biofilm kill, S1P3 antag)
O=S(=O)(NCc1ccccn1)c1ccccc1	none (no result: Calb biofilm kill, S1P3 antag)

Bioassay records from PubChem BioAssay.
